The source made the active and inactive calls. The calls are words filed in the database; no cut-off is given here.
Experiments:
[1] = Neurotoxicity in Sprague-Dawley rat at 30 mg/kg, po measured after 0.5 hrs by rotarod test; type: toxicity, organism-based; conditions: in vivo
Outline: (§1)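 Rat neurotoxicity after i.p. or p.o. dosing was scored as animals impaired / animals tested at each time point. For p.o. dosing, TD50 was obtained by probit analysis.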

[2] = Neurotoxicity in CF-1 mouse at 300 mg/kg, ip measured after 0.5 hrs by rotarod test; type: toxicity, organism-based; conditions: in vivo
Outline: (§2)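 Mice dosed i.p. were placed on a 1 in. knurled rod turning at 6 rpm. Toxicity was scored as failure to keep balance for at least 1 min, i.e. falling off three or more times. Results are reported as animals showing toxicity / animals tested at each time point.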

[3] = Neurotoxicity in CF-1 mouse at 300 mg/kg, ip measured after 4 hrs by rotarod test; type: toxicity, organism-based; conditions: in vivo; outline: as §2
Mus musculus [4] = assay: Anticonvulsant activity in CF-1 mouse model of maximal electroshock-induced seizure assessed as suppression of tonic hind limb extension at 100 mg/kg, ip measured at 1 hr post dose; type: functional, organism-based
Outline: (§3)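 Mice dosed i.p. and given maximal electroshock at 50 mA. Read-out is protection, reported as number protected / number tested at 0.25, 0.5, 1 and 4 h after dosing.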

Mus musculus [5] = assay: Anticonvulsant activity in CF-1 mouse model of subcutaneous pentylenetetrazole-induced seizure assessed as reduction in convulsions at 100 mg/kg, ip measured at 4 hrs post dose; type: functional, organism-based
Outline: (§4)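 Mice dosed i.p., then given pentylenetetrazole 85 mg/kg in 0.9% NaCl s.c. into the posterior midline of the neck. Seizures watched for at least 30 min. Scored as protected / tested at 0.5 and 4 h.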

Mus musculus [6] = assay: Anticonvulsant activity in CF-1 mouse model of maximal electroshock-induced seizure assessed as suppression of tonic hind limb extension at 30 mg/kg, ip measured at 4 hrs post dose; type: functional, organism-based; outline: as §3
Mus musculus [7] = assay: Anticonvulsant activity in CF-1 mouse model of maximal electroshock-induced seizure assessed as suppression of tonic hind limb extension at 300 mg/kg, ip measured at 0.5 hrs post dose; type: functional, organism-based; outline: as §3
Mus musculus [8] = assay: Anticonvulsant activity in CF-1 mouse model of subcutaneous pentylenetetrazole-induced seizure assessed as reduction in convulsions at 100 mg/kg, ip measured at 0.5 hrs post dose; type: functional, organism-based; outline: as §4
Mus musculus [9] = assay: Anticonvulsant activity in CF-1 mouse model of maximal electroshock-induced seizure assessed as suppression of tonic hind limb extension at 100 mg/kg, ip measured at 4 hrs post dose; type: functional, organism-based; outline: as §3
[10] = Neurotoxicity in Sprague-Dawley rat at 30 mg/kg, po measured after 1 hr by rotarod test; type: toxicity, organism-based; conditions: in vivo; outline: as §1
Mus musculus [11] = assay: Anticonvulsant activity in CF-1 mouse model of subcutaneous pentylenetetrazole-induced seizure assessed as reduction in convulsions at 30 mg/kg, ip measured at 0.5 hrs post dose; type: functional, organism-based; outline: as §4
Mus musculus [12] = assay: Anticonvulsant activity in CF-1 mouse model of subcutaneous pentylenetetrazole-induced seizure assessed as reduction in convulsions at 30 mg/kg, ip measured at 4 hrs post dose; type: functional, organism-based; outline: as §4
[13] = Neurotoxicity in CF-1 mouse at 30 mg/kg, ip measured after 4 hrs by rotarod test; type: toxicity, organism-based; conditions: in vivo; outline: as §2
[14] = Neurotoxicity in Sprague-Dawley rat at 30 mg/kg, po measured after 2 hrs by rotarod test; type: toxicity, organism-based; conditions: in vivo; outline: as §1
Mus musculus [15] = assay: Anticonvulsant activity in CF-1 mouse model of maximal electroshock-induced seizure assessed as suppression of tonic hind limb extension at 100 mg/kg, ip measured at 0.5 hrs post dose; type: functional, organism-based; outline: as §3
[16] = Neurotoxicity in CF-1 mouse at 30 mg/kg, ip measured after 0.5 hrs by rotarod test; type: toxicity, organism-based; conditions: in vivo; outline: as §2
Rattus norvegicus [17] = assay: Anticonvulsant activity in Sprague-Dawley rat model of maximal electroshock-induced seizure assessed as suppression of tonic hind limb extension at 30 mg/kg, po measured at 1 hr post dose; type: functional, organism-based
Outline: (§5)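 Rats given 30 mg/kg p.o. and tested by maximal electroshock at 150 mA. Scored as number protected / number tested (4 per group) at 0.25, 0.5, 1, 2 and 4 h after dosing.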

Mus musculus [18] = assay: Anticonvulsant activity in CF-1 mouse model of maximal electroshock-induced seizure assessed as suppression of tonic hind limb extension at 300 mg/kg, ip measured at 4 hrs post dose; type: functional, organism-based; outline: as §3
Mus musculus [19] = assay: Anticonvulsant activity in CF-1 mouse model of maximal electroshock-induced seizure assessed as suppression of tonic hind limb extension at 30 mg/kg, ip measured at 0.5 hrs post dose; type: functional, organism-based; outline: as §3
[20] = Neurotoxicity in Sprague-Dawley rat at 30 mg/kg, po measured after 0.25 hrs by rotarod test; type: toxicity, organism-based; conditions: in vivo; outline: as §1
[21] = Neurotoxicity in CF-1 mouse at 100 mg/kg, ip measured after 1 hr by rotarod test; type: toxicity, organism-based; conditions: in vivo; outline: as §2
Mus musculus [22] = assay: Anticonvulsant activity in CF-1 mouse model of subcutaneous pentylenetetrazole-induced seizure assessed as reduction in convulsions at 300 mg/kg, ip measured at 0.5 hrs post dose; type: functional, organism-based; outline: as §4
[23] = Neurotoxicity in Sprague-Dawley rat at 30 mg/kg, po measured after 4 hrs by rotarod test; type: toxicity, organism-based; conditions: in vivo; outline: as §1
Rattus norvegicus [24] = assay: Anticonvulsant activity in Sprague-Dawley rat model of maximal electroshock-induced seizure assessed as suppression of tonic hind limb extension at 30 mg/kg, po measured at 2 hrs post dose; type: functional, organism-based; outline: as §5
Mus musculus [25] = assay: Anticonvulsant activity in CF-1 mouse model of subcutaneous pentylenetetrazole-induced seizure assessed as reduction in convulsions at 300 mg/kg, ip measured at 4 hrs post dose; type: functional, organism-based; outline: as §4
[26] = Mutagenicity in Salmonella typhimurium TA1535 assessed as mutagenicity index at 50 to 500 ug/plate preincubated for 30 mins followed by top agar addition and measured after 48 hrs in absence of liver S9 fraction by Ames test; type: toxicity; conditions: salmonella enterica subsp. enterica serovar typhimurium, s9, 48 h
Outline: (§6)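 Ames plate incorporation in S. typhimurium TA100 or TA1535, with or without S9. Overnight culture, compound in DMSO (50–500 µg per plate) and buffer or S9 mix preincubated 30 min at 37 °C, then top agar on glucose minimal agar. Incubated 48 h at 37 °C, revertants counted in triplicate. Vehicle negative control; NaN3 (−S9) and 2AA (+S9) positive controls. MI = revertants with compound / negative-control revertants; MI ≥ 2 with dose-response counts as positive.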

Salmonella typhimurium [27] = assay: Antimutagenic activity against Salmonella typhimurium TA100 assessed as inhibition of NaN3-induced mutation at 250 ug/plate preincubated for 30 mins followed by top agar addition and measured after 48 hrs in presence of liver S9 fraction by Ames test relative to control; type: organism-based; conditions: salmonella enterica subsp. enterica serovar typhimurium, s9, 48 h
Salmonella typhimurium [28] = assay: Antimutagenic activity against Salmonella typhimurium TA100 assessed as inhibition of NaN3-induced mutation at 500 ug/plate preincubated for 30 mins followed by top agar addition and measured after 48 hrs in presence of liver S9 fraction by Ames test relative to control; type: organism-based; conditions: salmonella enterica subsp. enterica serovar typhimurium, s9, 48 h
Salmonella typhimurium [29] = assay: Antimutagenic activity against Salmonella typhimurium TA100 assessed as inhibition of NaN3-induced mutation at 100 ug/plate preincubated for 30 mins followed by top agar addition and measured after 48 hrs in presence of liver S9 fraction by Ames test relative to control; type: organism-based; conditions: salmonella enterica subsp. enterica serovar typhimurium, s9, 48 h
Salmonella typhimurium [30] = assay: Antimutagenic activity against Salmonella typhimurium TA1535 assessed as inhibition of NaN3-induced mutation at 100 ug/plate preincubated for 30 mins followed by top agar addition and measured after 48 hrs in presence of liver S9 fraction by Ames test relative to control; type: organism-based; conditions: salmonella enterica subsp. enterica serovar typhimurium, s9, 48 h
Salmonella typhimurium [31] = assay: Antimutagenic activity against Salmonella typhimurium TA100 assessed as inhibition of NaN3-induced mutation at 50 ug/plate preincubated for 30 mins followed by top agar addition and measured after 48 hrs in presence of liver S9 fraction by Ames test relative to control; type: organism-based; conditions: salmonella enterica subsp. enterica serovar typhimurium, s9, 48 h
[32] = Mutagenicity in Salmonella typhimurium TA1535 assessed as mutagenicity index at 50 to 500 ug/plate preincubated for 30 mins followed by top agar addition and measured after 48 hrs in presence of liver S9 fraction by Ames test; type: toxicity, subcellular; conditions: salmonella enterica subsp. enterica serovar typhimurium, s9, 48 h; outline: as §6
Salmonella typhimurium [33] = assay: Antimutagenic activity against Salmonella typhimurium TA1535 assessed as inhibition of NaN3-induced mutation at 250 ug/plate preincubated for 30 mins followed by top agar addition and measured after 48 hrs in presence of liver S9 fraction by Ames test relative to control; type: organism-based; conditions: salmonella enterica subsp. enterica serovar typhimurium, s9, 48 h
Salmonella typhimurium [34] = assay: Antimutagenic activity against Salmonella typhimurium TA1535 assessed as inhibition of NaN3-induced mutation at 500 ug/plate preincubated for 30 mins followed by top agar addition and measured after 48 hrs in presence of liver S9 fraction by Ames test relative to control; type: organism-based; conditions: salmonella enterica subsp. enterica serovar typhimurium, s9, 48 h
Salmonella typhimurium [35] = assay: Antimutagenic activity against Salmonella typhimurium TA1535 assessed as inhibition of NaN3-induced mutation at 50 ug/plate preincubated for 30 mins followed by top agar addition and measured after 48 hrs in presence of liver S9 fraction by Ames test relative to control; type: organism-based; conditions: salmonella enterica subsp. enterica serovar typhimurium, s9, 48 h
[36] = Neurotoxicity in CF-1 mouse at 100 mg/kg, ip measured after 4 hrs by rotarod test; type: toxicity, organism-based; conditions: in vivo; outline: as §2
[37] = Mutagenicity in Salmonella typhimurium TA100 assessed as mutagenicity index at 50 to 500 ug/plate preincubated for 30 mins followed by top agar addition and measured after 48 hrs in presence of liver S9 fraction by Ames test; type: toxicity, subcellular; conditions: salmonella enterica subsp. enterica serovar typhimurium, s9, 48 h; outline: as §6
[38] = Mutagenicity in Salmonella typhimurium TA100 assessed as mutagenicity index at 50 to 500 ug/plate preincubated for 30 mins followed by top agar addition and measured after 48 hrs in absence of liver S9 fraction by Ames test; type: toxicity; conditions: salmonella enterica subsp. enterica serovar typhimurium, s9, 48 h; outline: as §6

## Cc1cccc(C)c1OCC(=O)NC(C)CO (centres undefined)
[1]
  Activity: Non-Toxic
[2]
  Activity: Toxic
[3]
  Activity: Non-Toxic
Mus musculus [4]
  Activity: inactive
Mus musculus [5]
  Activity: inactive
Mus musculus [6]
  Activity: inactive
Mus musculus [7]
  Activity: Active
Mus musculus [8]
  Activity: inactive
Mus musculus [9]
  Activity: inactive
[10]
  Activity: Non-Toxic
Mus musculus [11]
  Activity: inactive
Mus musculus [12]
  Activity: inactive
[13]
  Activity: Non-Toxic
[14]
  Activity: Non-Toxic
Mus musculus [15]
  Activity: inactive
[16]
  Activity: Non-Toxic
Rattus norvegicus [17]
  Activity: inactive
Mus musculus [18]
  Activity: inactive
Mus musculus [19]
  Activity: inactive
[20]
  Activity: Non-Toxic
[21]
  Activity: Non-Toxic
Mus musculus [22]
  Activity: inactive
[23]
  Activity: Non-Toxic
Rattus norvegicus [24]
  Activity: inactive
Mus musculus [25]
  Activity: inactive

## Cc1cccc(C)c1OCC(=O)NCC(O)c1ccccc1 (centres undefined)
[26]
  Activity index: 0.7 to 1.7
[2]
  Activity: Non-Toxic
[3]
  Activity: Non-Toxic
Salmonella typhimurium [27]
  inhibition (INH): 51%
Salmonella typhimurium [28]
  inhibition (INH): 41%
Mus musculus [5]
  Activity: inactive
Salmonella typhimurium [29]
  inhibition (INH): 45%
Salmonella typhimurium [30]
  inhibition (INH): 45%
Mus musculus [6]
  Activity: inactive
Salmonella typhimurium [31]
  inhibition (INH): 17%
Mus musculus [7]
  Activity: inactive
Mus musculus [8]
  Activity: inactive
Mus musculus [9]
  Activity: inactive
[32]
  Activity index: 0.7 to 1.7
Mus musculus [11]
  Activity: inactive
Salmonella typhimurium [33]
  inhibition (INH): 35%
Mus musculus [12]
  Activity: inactive
Salmonella typhimurium [34]
  inhibition (INH): 13%
Salmonella typhimurium [35]
  inhibition (INH): 58%
[13]
  Activity: Non-Toxic
[36]
  Activity: Non-Toxic
Mus musculus [15]
  Activity: inactive
[16]
  Activity: Non-Toxic
[37]
  Activity index: 0.7 to 1.7
Mus musculus [18]
  Activity: inactive
Mus musculus [19]
  Activity: inactive
Mus musculus [22]
  Activity: inactive
[38]
  Activity index: 0.7 to 1.7
Mus musculus [25]
  Activity: inactive

Source: ChEMBL document CHEMBL4368872, “Synthesis and anticonvulsant activity of phenoxyacetyl derivatives of amines, including aminoalkanols and amino acids” (Medchemcomm, 2018)
